Test results as given in ChEMBL document CHEMBL1137588, “An evaluation of 3,4-methylenedioxy phenyl replacements in the aminopiperidine chromone class of MCHr1 antagonists” (Bioorg Med Chem Lett, 2007).
Each block holds one compound with its values, some of them ahead of it.

Columns and labels:
[1] = target: Melanin-concentrating hormone receptor 1 (Homo sapiens, UniProt Q99705); experiment: Displacement of 125I-MCH from MCH-R1 expressed in IMR-32 cells; format: cell-based
[2] = target: Melanin-concentrating hormone receptor (Homo sapiens, UniProt Q969V1+Q99705); experiment: Inhibition of MCH-mediated calcium release in IMR-32 cells; format: functional, cell-based
[3] = target: Voltage-gated inwardly rectifying potassium channel KCNH2 (Homo sapiens, UniProt Q12809)
[4] = target: hERG versus MCH receptor (Homo sapiens, UniProt Q12809+Q969V1); experiment: in vitro
[5] = target: Beta-2 adrenergic receptor (Homo sapiens) (UniProt P07550); experiment: Inhibition of adrenergic beta 2 receptor at 10uM
[6] = target: Muscarinic acetylcholine receptor M2 (Homo sapiens) (UniProt P08172); experiment: Inhibition of human muscarinic M2 receptor at 10uM
[7] = target: 5-hydroxytryptamine receptor 1A (Homo sapiens) (UniProt P08908); experiment: Inhibition of human serotonin 5HT1A receptor at 10uM
[8] = target: Muscarinic acetylcholine receptor M1 (Homo sapiens) (UniProt P11229); experiment: Inhibition of human muscarinic M1 receptor at 10uM
[9] = target: D(1A) dopamine receptor (Homo sapiens) (UniProt P21728); experiment: Inhibition of human dopamine D1 receptor at 10uM
[10] = target: Sodium-dependent noradrenaline transporter (Homo sapiens) (UniProt P23975); experiment: Inhibition of human norepinephrine transporter receptor at 10uM
[11] = target: Histamine H2 receptor (Homo sapiens) (UniProt P25021); experiment: Inhibition of histamine H2 receptor at 10uM
[12] = target: 5-hydroxytryptamine receptor 1B (Homo sapiens) (UniProt P28222); experiment: Inhibition of serotonin 5HT1B receptor at 10uM
[13] = target: 5-hydroxytryptamine receptor 2A (Homo sapiens) (UniProt P28223); experiment: Inhibition of human serotonin 5HT2A receptor at 10uM
[14] = target: Adenosine receptor A1 (Homo sapiens) (UniProt P30542); experiment: Inhibition of human adenosine A1 receptor at 10uM
[15] = target: Histamine H1 receptor (Homo sapiens) (UniProt P35367); experiment: Inhibition of histamine H1 receptor at 10uM
[16] = target: Kappa-type opioid receptor (Homo sapiens) (UniProt P41145); experiment: Inhibition of human kappa opioid receptor at 10uM
[17] = target: Sodium-dependent dopamine transporter (Homo sapiens) (UniProt Q01959); experiment: Inhibition of human dopamine transporter at 10uM
[18] = target: Sigma non-opioid intracellular receptor 1 (Homo sapiens) (UniProt Q99720); experiment: Inhibition of sigma receptor at 10uM
[19] = target: Adrenergic receptor alpha-1 (Homo sapiens) (UniProt P35348+P25100+P35368); experiment: Inhibition of adrenergic alpha 1 receptor at 10uM; format: protein assay
[20] = Inhibition of calcium-activated potassium (SK) channel at 10uM
[21] = Inhibition of sodium channel at 10uM
[22] = target: L-type calcium channel (Homo sapiens, UniProt O60840+Q01668+Q13698+Q13936); experiment: Inhibition of L-type calcium channel at 10uM; format: protein assay
[23] = target: Adrenergic receptor alpha-2 (Homo sapiens) (UniProt P08913+P18825+P18089); experiment: Inhibition of adrenergic alpha 2 receptor at 10uM; format: protein assay
[24] = target: Cytochrome P450 3A4 (Homo sapiens, UniProt P08684); experiment: Inhibition of CYP3A4; format: ADME
How it was run: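 Human hepatic microsomes; CYP3A4 activity followed as oxidation of [3H]-terfenadine. IC50 taken as the compound concentration giving competitive inhibition of this oxidation.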

Melanin-concentrating hormone receptor 1, sequence (Q99705 whole entry): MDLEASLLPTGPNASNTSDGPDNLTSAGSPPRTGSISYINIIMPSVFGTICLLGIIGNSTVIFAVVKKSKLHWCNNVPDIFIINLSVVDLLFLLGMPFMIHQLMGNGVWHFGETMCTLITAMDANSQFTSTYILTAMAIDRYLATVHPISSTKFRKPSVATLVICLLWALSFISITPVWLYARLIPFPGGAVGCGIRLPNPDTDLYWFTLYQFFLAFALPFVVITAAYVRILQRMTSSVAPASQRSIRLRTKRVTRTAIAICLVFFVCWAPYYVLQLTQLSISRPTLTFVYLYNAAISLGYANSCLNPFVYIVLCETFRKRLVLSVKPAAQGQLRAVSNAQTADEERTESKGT
Sigma non-opioid intracellular receptor 1 (Homo sapiens), sequence (Q99720 whole entry): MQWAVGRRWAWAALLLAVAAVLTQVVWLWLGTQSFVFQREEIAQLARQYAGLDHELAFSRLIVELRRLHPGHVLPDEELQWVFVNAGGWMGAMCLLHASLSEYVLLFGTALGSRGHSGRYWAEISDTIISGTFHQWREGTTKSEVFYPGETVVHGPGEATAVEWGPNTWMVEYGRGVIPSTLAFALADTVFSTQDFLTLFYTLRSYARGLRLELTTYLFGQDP
D(1A) dopamine receptor (Homo sapiens), sequence (P21728 whole entry): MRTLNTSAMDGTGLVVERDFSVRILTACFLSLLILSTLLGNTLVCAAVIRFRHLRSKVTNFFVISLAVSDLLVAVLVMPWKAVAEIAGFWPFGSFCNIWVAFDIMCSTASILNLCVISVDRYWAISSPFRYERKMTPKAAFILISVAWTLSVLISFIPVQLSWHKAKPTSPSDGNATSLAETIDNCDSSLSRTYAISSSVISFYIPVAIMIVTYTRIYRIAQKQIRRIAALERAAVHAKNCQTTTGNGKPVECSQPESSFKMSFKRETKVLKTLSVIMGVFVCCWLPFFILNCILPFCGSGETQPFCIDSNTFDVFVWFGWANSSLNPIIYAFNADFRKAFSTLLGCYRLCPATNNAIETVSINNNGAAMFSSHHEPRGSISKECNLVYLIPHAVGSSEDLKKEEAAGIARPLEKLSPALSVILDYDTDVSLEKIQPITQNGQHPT
Voltage-gated inwardly rectifying potassium channel KCNH2, sequence (Q12809 whole entry): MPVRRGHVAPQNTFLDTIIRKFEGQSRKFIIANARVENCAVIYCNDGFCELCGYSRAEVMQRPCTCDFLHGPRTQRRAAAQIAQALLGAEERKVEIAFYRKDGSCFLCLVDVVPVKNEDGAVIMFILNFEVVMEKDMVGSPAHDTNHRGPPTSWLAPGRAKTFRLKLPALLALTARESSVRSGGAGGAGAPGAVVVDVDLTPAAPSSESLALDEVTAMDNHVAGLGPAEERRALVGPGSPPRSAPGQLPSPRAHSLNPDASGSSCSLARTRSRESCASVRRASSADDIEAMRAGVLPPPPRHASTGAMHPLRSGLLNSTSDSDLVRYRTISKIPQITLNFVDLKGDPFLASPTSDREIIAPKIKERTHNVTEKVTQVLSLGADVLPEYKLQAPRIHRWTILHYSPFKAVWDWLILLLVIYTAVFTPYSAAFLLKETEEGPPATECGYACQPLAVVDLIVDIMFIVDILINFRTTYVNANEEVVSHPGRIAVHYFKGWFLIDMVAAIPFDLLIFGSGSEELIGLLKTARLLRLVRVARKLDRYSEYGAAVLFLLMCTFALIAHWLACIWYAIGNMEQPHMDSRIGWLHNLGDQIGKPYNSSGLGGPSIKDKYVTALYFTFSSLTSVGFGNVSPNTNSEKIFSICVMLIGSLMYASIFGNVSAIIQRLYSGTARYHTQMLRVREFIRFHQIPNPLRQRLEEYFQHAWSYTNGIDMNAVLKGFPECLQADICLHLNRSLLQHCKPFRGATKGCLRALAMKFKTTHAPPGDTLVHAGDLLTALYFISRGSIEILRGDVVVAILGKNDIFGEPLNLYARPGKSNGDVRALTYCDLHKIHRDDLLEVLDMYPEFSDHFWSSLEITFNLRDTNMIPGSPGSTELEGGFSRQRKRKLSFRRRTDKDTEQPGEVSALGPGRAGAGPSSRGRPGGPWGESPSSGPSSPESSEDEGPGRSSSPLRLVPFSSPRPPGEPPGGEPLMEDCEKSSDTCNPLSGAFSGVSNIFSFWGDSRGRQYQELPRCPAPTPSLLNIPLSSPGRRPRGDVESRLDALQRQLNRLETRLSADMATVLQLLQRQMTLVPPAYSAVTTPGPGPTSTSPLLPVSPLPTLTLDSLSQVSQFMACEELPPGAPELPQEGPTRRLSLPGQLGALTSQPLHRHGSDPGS
Sodium-dependent dopamine transporter (Homo sapiens), sequence (Q01959 whole entry): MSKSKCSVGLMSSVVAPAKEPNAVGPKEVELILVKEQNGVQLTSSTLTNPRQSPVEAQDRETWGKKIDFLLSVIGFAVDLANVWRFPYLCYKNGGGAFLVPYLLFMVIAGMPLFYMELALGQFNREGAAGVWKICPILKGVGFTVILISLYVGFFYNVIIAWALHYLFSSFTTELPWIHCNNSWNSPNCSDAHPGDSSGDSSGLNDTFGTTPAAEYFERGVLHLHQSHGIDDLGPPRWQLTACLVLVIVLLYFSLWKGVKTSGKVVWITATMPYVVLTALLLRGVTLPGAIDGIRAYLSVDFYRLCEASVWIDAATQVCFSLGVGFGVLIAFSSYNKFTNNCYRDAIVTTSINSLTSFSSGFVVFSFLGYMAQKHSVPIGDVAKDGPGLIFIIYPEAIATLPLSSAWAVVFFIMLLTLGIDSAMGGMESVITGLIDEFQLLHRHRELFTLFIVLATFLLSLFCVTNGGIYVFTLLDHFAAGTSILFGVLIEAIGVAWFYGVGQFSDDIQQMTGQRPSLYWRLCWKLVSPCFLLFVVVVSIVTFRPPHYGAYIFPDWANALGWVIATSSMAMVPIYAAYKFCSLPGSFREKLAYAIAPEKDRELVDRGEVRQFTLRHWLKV
Adenosine receptor A1 (Homo sapiens), sequence (P30542 whole entry): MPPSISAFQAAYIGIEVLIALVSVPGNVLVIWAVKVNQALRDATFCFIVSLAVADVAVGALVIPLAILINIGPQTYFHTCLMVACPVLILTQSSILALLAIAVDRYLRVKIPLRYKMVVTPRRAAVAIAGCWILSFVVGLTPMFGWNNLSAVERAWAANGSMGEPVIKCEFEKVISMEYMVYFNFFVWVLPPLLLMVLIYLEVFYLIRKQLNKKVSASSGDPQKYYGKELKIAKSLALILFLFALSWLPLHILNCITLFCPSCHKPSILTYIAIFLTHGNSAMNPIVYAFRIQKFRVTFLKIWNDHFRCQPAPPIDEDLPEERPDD
Histamine H1 receptor (Homo sapiens), sequence (P35367 whole entry): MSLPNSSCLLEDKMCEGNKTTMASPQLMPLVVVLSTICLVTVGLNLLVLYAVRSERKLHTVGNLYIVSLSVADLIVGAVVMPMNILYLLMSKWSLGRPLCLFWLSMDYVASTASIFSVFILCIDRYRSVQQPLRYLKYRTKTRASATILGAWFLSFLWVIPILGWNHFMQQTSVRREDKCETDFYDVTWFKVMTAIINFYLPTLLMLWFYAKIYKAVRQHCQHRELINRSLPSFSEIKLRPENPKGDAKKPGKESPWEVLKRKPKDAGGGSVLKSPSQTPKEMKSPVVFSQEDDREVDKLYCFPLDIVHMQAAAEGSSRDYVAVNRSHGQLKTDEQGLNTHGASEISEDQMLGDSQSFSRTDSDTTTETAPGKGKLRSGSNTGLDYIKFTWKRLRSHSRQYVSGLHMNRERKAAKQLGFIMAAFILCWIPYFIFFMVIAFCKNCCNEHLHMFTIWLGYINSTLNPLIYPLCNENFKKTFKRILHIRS
Beta-2 adrenergic receptor (Homo sapiens), sequence (P07550 whole entry, looked up): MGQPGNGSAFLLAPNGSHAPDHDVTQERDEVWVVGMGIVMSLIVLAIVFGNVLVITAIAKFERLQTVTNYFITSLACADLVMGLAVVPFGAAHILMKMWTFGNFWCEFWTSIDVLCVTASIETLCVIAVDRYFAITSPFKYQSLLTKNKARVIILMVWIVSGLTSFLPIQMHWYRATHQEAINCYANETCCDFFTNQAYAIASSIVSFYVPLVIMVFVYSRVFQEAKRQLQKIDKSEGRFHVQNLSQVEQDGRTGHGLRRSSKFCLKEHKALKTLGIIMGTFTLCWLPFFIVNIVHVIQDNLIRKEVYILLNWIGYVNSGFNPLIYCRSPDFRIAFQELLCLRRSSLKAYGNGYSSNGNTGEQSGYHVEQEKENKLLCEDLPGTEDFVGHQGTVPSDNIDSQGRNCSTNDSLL
5-hydroxytryptamine receptor 1A (Homo sapiens), sequence (P08908 whole entry): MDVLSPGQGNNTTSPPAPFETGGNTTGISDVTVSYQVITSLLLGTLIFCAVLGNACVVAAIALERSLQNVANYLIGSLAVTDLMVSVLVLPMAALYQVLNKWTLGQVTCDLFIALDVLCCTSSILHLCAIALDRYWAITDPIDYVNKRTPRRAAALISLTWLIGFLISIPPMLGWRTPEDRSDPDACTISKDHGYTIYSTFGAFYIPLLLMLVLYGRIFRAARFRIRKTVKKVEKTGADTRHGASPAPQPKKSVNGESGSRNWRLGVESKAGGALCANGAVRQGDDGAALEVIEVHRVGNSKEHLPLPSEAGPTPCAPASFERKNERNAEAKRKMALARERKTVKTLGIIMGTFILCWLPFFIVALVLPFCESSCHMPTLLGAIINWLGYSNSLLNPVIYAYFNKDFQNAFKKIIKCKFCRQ
5-hydroxytryptamine receptor 2A (Homo sapiens), sequence (P28223 whole entry): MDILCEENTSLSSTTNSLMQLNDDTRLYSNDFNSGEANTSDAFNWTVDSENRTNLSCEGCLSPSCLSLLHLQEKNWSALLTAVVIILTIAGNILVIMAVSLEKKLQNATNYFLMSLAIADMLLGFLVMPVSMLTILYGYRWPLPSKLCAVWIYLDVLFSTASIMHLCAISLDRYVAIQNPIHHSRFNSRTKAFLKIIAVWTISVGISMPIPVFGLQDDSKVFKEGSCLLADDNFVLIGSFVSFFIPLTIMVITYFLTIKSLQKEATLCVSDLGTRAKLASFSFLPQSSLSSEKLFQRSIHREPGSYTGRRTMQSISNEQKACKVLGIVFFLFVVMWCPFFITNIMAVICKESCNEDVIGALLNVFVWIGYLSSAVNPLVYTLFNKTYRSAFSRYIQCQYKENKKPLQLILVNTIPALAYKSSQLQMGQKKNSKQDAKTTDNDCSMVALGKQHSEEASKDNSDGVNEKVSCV

IC50 [1]: 3 nM | IC50 [2]: 44 nM
Compound: Cn1c(=O)ccc2ccc(CN3CCC(NC(=O)c4cc(=O)c5ccc(F)cc5o4)CC3)cc21
IC50 [3]: 47400 nM | selectivity ratio [4]: 1030

inhibition [5]: 16% | inhibition [6]: 15% | inhibition [7]: 25% | inhibition [8]: 16% | inhibition [9]: 7% | inhibition [10]: 45% | inhibition [11]: 21% | inhibition [12]: 5% | inhibition [13]: -10% | inhibition [14]: 11% | inhibition [15]: 36% | inhibition [16]: 43% | inhibition [17]: 67% | inhibition [18]: 37% | IC50 [1]: 1 nM | inhibition [19]: 13% | inhibition [20]: 17% | inhibition [21]: 72% | inhibition at 10 µM [22]: 10% | IC50 [2]: 46 nM | inhibition [23]: 28%
Compound: O=C(NC1CCN(Cc2ccc3ccc(=O)oc3c2)CC1)c1cc(=O)c2ccc(F)cc2o1

inhibition [5]: 21% | inhibition [6]: 42% | inhibition [7]: 48% | inhibition [8]: 55% | inhibition [9]: 43% | inhibition [10]: 48% | inhibition [11]: 16% | inhibition [12]: -6% | inhibition [13]: 17% | inhibition [14]: 8% | inhibition [15]: 65% | inhibition [16]: 66% | inhibition [17]: 26% | inhibition [18]: 104% | IC50 [24]: 23500 nM | inhibition [19]: 32% | inhibition at 10 µM [22]: 31% | inhibition [23]: 18%
Compound: O=C(NC1CCN(Cc2ccc3c(c2)OCO3)CC1)c1cc(=O)c2ccc(F)cc2o1

IC50 [1]: 10 nM | IC50 [2]: 106 nM
Compound: O=C(NC1CCN(Cc2ccc3ncoc3c2)CC1)c1cc(=O)c2ccc(F)cc2o1

IC50 [1]: 166 nM | IC50 [2]: 2410 nM
Compound: O=C1COc2cc(CN3CCC(NC(=O)c4cc(=O)c5ccc(F)cc5o4)CC3)ccc2N1

IC50 [1]: 43 nM | IC50 [2]: 569 nM
Compound: O=C(NC1CCN(Cc2ccc3oc(=O)[nH]c3c2)CC1)c1cc(=O)c2ccc(F)cc2o1

IC50 [1]: 47 nM | IC50 [2]: 551 nM
Compound: CC(=O)Nc1cccc(CN2CCC(NC(=O)c3cc(=O)c4ccc(F)cc4o3)CC2)c1

IC50 [2]: > 10000 nM
Compound: CC(=O)Nc1ccc(CN2CCC(NC(=O)c3cc(=O)c4ccc(F)cc4o3)CC2)cc1

IC50 [1]: 1270 nM | IC50 [2]: > 10000 nM
Compound: CCc1nc2ccc(CN3CCC(NC(=O)c4cc(=O)c5ccc(F)cc5o4)CC3)cc2o1
IC50 [3]: 26700 nM | selectivity ratio [4]: 2

IC50 [1]: 5 nM | IC50 [2]: 66 nM
Compound: O=C(NC1CCN(Cc2ccc3cc[nH]c3c2)CC1)c1cc(=O)c2ccc(F)cc2o1
